Measurements reported in ChEMBL document CHEMBL5303300, “EUbOPEN Chemogenomics Library - Multiplex” (2023).
Several values for one entry are separate records, joined by “and”; a condition that tells them apart may be missing. Equal entries are not always repeated.

System: Fibroblast
Assay: Multiplex assay against human fibroblast
Format: toxicity, cell-based
Settings: number of replicates 2
Summary of the method: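 Values for tubulin, mitochondrial-mass and membrane-permeability phenotypes are per cents of cells with healthy nuclei. These cells were identified by CellPathfinder machine-learning gating of live cells that had been stained at seeding with Hoechst33342, BioTracker Green Microtubule Cytoskeleton Dye, MitoTracker Red and Annexin V Alexa Fluor 680 and imaged on a CQ1 microscope at 37°C and 5% CO2 after compound addition. The gating first set Hoechst high-intensity objects apart from normal cells, then split normal cells into healthy, pyknosed or fragmented nuclei, and pyknosed cells into mitotic or apoptotic.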

[1] = 12 h, 1 µM, compound concentration 1 uM
[2] = 12 h, 10 µM, compound concentration 10 uM
[3] = 24 h, 1 µM, compound concentration 1 uM
[4] = 24 h, 10 µM, compound concentration 10 uM
[5] = 48 h, 1 µM, compound concentration 1 uM
[6] = 48 h, 10 µM, compound concentration 10 uM

## Cc1cn(CCN2CCN(c3ccccc3-c3cc(C#N)cc(C(=O)NCCCN4CCCC4)c3)CC2)c2ccccc12
[1]
  Population Apoptotic (%): 16% and 47%
  Population Fragmented Nuclei (%): 13% and 14%
  Population Healthy Nuclei (%): 70% and 63%
  Population Hoechst High Intensity Objects (%): 0%
  Population Membrane Permeable-Phenotype (%): 10% and 8%
  Population Mitochondria Different-Phenotype (%): 1% and 5%
  Population Mitotic Cells (%): 83% and 52%
  Population Normal (%): 100%
  Population Pyknosed Nuclei (%): 16% and 21%
  Population Tubulin-Different-Phenotype (%): 41% and 35%
  Total Cell Count: 222 and 214
[2]
  Population Apoptotic (%): 40% and 37%
  Population Fragmented Nuclei (%): 28% and 31%
  Population Healthy Nuclei (%): 51% and 56%
  Population Hoechst High Intensity Objects (%): 0%
  Population Membrane Permeable-Phenotype (%): 7% and 5%
  Population Mitochondria Different-Phenotype (%): 20% and 17%
  Population Mitotic Cells (%): 59% and 62%
  Population Normal (%): 100%
  Population Pyknosed Nuclei (%): 19% and 12%
  Population Tubulin-Different-Phenotype (%): 82% and 83%
  Total Cell Count: 248 and 358
[3]
  Population Apoptotic (%): 33% and 60%
  Population Fragmented Nuclei (%): 14% and 20%
  Population Healthy Nuclei (%): 73% and 65%
  Population Hoechst High Intensity Objects (%): 0%
  Population Membrane Permeable-Phenotype (%): 5% and 3%
  Population Mitochondria Different-Phenotype (%): 3% and 10%
  Population Mitotic Cells (%): 66% and 39%
  Population Normal (%): 100%
  Population Pyknosed Nuclei (%): 11% and 13%
  Population Tubulin-Different-Phenotype (%): 37% and 33%
  Total Cell Count: 209 and 243
[4]
  Population Apoptotic (%): 81% and 82%
  Population Fragmented Nuclei (%): 17% and 27%
  Population Healthy Nuclei (%): 57% and 55%
  Population Hoechst High Intensity Objects (%): 0%
  Population Membrane Permeable-Phenotype (%): 2%
  Population Mitochondria Different-Phenotype (%): 51% and 58%
  Population Mitotic Cells (%): 18% and 17%
  Population Normal (%): 99%
  Population Pyknosed Nuclei (%): 25% and 17%
  Population Tubulin-Different-Phenotype (%): 93% and 88%
  Total Cell Count: 197 and 332
[5]
  Population Apoptotic (%): 44% and 76%
  Population Fragmented Nuclei (%): 19% and 24%
  Population Healthy Nuclei (%): 77% and 70%
  Population Hoechst High Intensity Objects (%): 0%
  Population Membrane Permeable-Phenotype (%): 2% and 3%
  Population Mitochondria Different-Phenotype (%): 0% and 3%
  Population Mitotic Cells (%): 55% and 23%
  Population Normal (%): 100% and 99%
  Population Pyknosed Nuclei (%): 3% and 5%
  Population Tubulin-Different-Phenotype (%): 23% and 17%
  Total Cell Count: 241 and 237
[6]
  Population Apoptotic (%): 95%
  Population Fragmented Nuclei (%): 9% and 17%
  Population Healthy Nuclei (%): 46% and 62%
  Population Hoechst High Intensity Objects (%): 1% and 0%
  Population Membrane Permeable-Phenotype (%): 6% and 1%
  Population Mitochondria Different-Phenotype (%): 75% and 67%
  Population Mitotic Cells (%): 4%
  Population Normal (%): 98% and 99%
  Population Pyknosed Nuclei (%): 43% and 19%
  Population Tubulin-Different-Phenotype (%): 93% and 91%
  Total Cell Count: 144 and 240

## O=C1Nc2ccc(C(=O)c3ccco3)cc2C1=Cc1cc(Cl)c(O)c(Cl)c1 [GW406108X]
[1]
  Population Apoptotic (%): 28% and 31%
  Population Fragmented Nuclei (%): 8% and 6%
  Population Healthy Nuclei (%): 65% and 68%
  Population Hoechst High Intensity Objects (%): 0%
  Population Membrane Permeable-Phenotype (%): 6%
  Population Mitochondria Different-Phenotype (%): 1%
  Population Mitotic Cells (%): 71% and 68%
  Population Normal (%): 99% and 100%
  Population Pyknosed Nuclei (%): 25% and 24%
  Population Tubulin-Different-Phenotype (%): 16% and 8%
  Total Cell Count: 224 and 230
[2]
  Population Apoptotic (%): 44% and 41%
  Population Fragmented Nuclei (%): 8% and 11%
  Population Healthy Nuclei (%): 69% and 67%
  Population Hoechst High Intensity Objects (%): 0% and 2%
  Population Membrane Permeable-Phenotype (%): 6% and 5%
  Population Mitochondria Different-Phenotype (%): 0% and 2%
  Population Mitotic Cells (%): 55% and 58%
  Population Normal (%): 100% and 97%
  Population Pyknosed Nuclei (%): 21% and 20%
  Population Tubulin-Different-Phenotype (%): 18% and 14%
  Total Cell Count: 178 and 206
[3]
  Population Apoptotic (%): 46% and 45%
  Population Fragmented Nuclei (%): 8% and 9%
  Population Healthy Nuclei (%): 72%
  Population Hoechst High Intensity Objects (%): 0%
  Population Membrane Permeable-Phenotype (%): 5% and 4%
  Population Mitochondria Different-Phenotype (%): 0% and 1%
  Population Mitotic Cells (%): 53% and 55%
  Population Normal (%): 100%
  Population Pyknosed Nuclei (%): 18% and 17%
  Population Tubulin-Different-Phenotype (%): 15% and 10%
  Total Cell Count: 248 and 224
[4]
  Population Apoptotic (%): 58% and 43%
  Population Fragmented Nuclei (%): 7% and 17%
  Population Healthy Nuclei (%): 71% and 54%
  Population Hoechst High Intensity Objects (%): 0% and 1%
  Population Membrane Permeable-Phenotype (%): 9% and 10%
  Population Mitochondria Different-Phenotype (%): 1%
  Population Mitotic Cells (%): 41% and 56%
  Population Normal (%): 100% and 98%
  Population Pyknosed Nuclei (%): 21% and 28%
  Population Tubulin-Different-Phenotype (%): 27% and 23%
  Total Cell Count: 169 and 205
[5]
  Population Apoptotic (%): 70% and 55%
  Population Fragmented Nuclei (%): 10% and 9%
  Population Healthy Nuclei (%): 76% and 77%
  Population Hoechst High Intensity Objects (%): 0%
  Population Membrane Permeable-Phenotype (%): 9% and 3%
  Population Mitochondria Different-Phenotype (%): 0%
  Population Mitotic Cells (%): 29% and 44%
  Population Normal (%): 100%
  Population Pyknosed Nuclei (%): 12%
  Population Tubulin-Different-Phenotype (%): 15% and 5%
  Total Cell Count: 242 and 224
[6]
  Population Apoptotic (%): 61% and 68%
  Population Fragmented Nuclei (%): 11% and 16%
  Population Healthy Nuclei (%): 66% and 56%
  Population Hoechst High Intensity Objects (%): 0% and 1%
  Population Membrane Permeable-Phenotype (%): 12% and 10%
  Population Mitochondria Different-Phenotype (%): 0% and 1%
  Population Mitotic Cells (%): 38% and 31%
  Population Normal (%): 100% and 98%
  Population Pyknosed Nuclei (%): 22% and 26%
  Population Tubulin-Different-Phenotype (%): 36% and 31%
  Total Cell Count: 163 and 205
